Experiments:
MEK1–NL + BRAF-V600E = MEK1–NL + BRAF-V600E (Homo sapiens, UniProt Q02750); experiment: MEK1–NL NanoBRET coexpression assay with BRAF-V600E; type: binding; conditions: 1 μM Tram-bo
MEK1–BRAF = MEK1–BRAF (Homo sapiens, UniProt Q02750); experiment: Co-IP of MEK1 and FLAG-tagged BRAF from treated HEK293T cells; type: cell-based; conditions: 1 μM compound, 24 h
In short: (§1)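 HEK293T cells (350,000/well) were transfected 24 h after seeding using Fugene HD. FLAG-BRAF or FLAG-KSR1 was given at 1 μg ml−1 for FLAG pulldown, or 0.5 μg ml−1 for endogenous MEK1 pulldown, each with 9 μg ml−1 carrier DNA. After 24 h, cells got 1 μM compound (0.1% DMSO) for 24 h. 100 μg of lysate was captured on anti-FLAG, anti-MEK1 or normal IgG beads (1 h, 4 °C), then eluted and western blotted for BRAF, MEK1 and FLAG.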

MEK1–KSR1 = MEK1–KSR1 (Homo sapiens, UniProt Q02750); experiment: Co-IP of MEK1 and FLAG-tagged KSR1 from treated HEK293T cells; type: cell-based; conditions: 1 μM compound, 24 h
In short: as §1

[1] = molecular target: 14–3–3–NL + MEK1 + BRAF-R509H (Homo sapiens, UniProt Q02750); experiment: 14–3–3–NL NanoBRET assay with dimer mutant BRAF-R509H; type: binding; conditions: 14–3–3–NL–Tram-bo assay configuration
[2] = molecular target: 14–3–3–NL + MEK1 + KSR1-R665H (Homo sapiens, UniProt Q02750); experiment: 14–3–3–NL NanoBRET assay with dimer mutant KSR1-R665H; type: binding; conditions: 14–3–3–NL–Tram-bo assay configuration
[3] = molecular target: 14–3–3–NL + MEK1 + CRAF-R401H (Homo sapiens, UniProt Q02750); experiment: 14–3–3–NL NanoBRET assay with dimer mutant CRAF-R401H; type: binding; conditions: 14–3–3–NL–Tram-bo assay configuration

decrease in potency (calculated Ki) with BRAF-V600E versus WT BRAF (MEK1–NL + BRAF-V600E)	effect on MEK1–BRAF interaction (co-IP) (MEK1–BRAF)	effect on MEK1–KSR1 interaction (co-IP) (MEK1–KSR1)	change in potency, BRAF-R509H versus BRAF [1]	change in potency, KSR1-R665H versus KSR1 [2]	change in potency, CRAF-R401H versus CRAF [3]	Molecule
~ 100 fold	stabilized	stabilized	insensitive			CNS(=O)(=O)Nc1nccc(Cc2c(C)c3ccc(Oc4ncccn4)cc3oc2=O)c1F [CH5126766]
			significant increase in potency	decrease in potency		O=C(c1ccc(F)c(F)c1Nc1ccc(I)cc1F)N1CC(O)([C@@H]2CCCCN2)C1 [cobimetinib]
	stabilized	stabilized	insensitive	decrease in potency	decrease in potency	trametiglue

Molecule	decrease in potency (calculated Ki) with BRAF-V600E versus WT BRAF (MEK1–NL + BRAF-V600E)	effect on MEK1–BRAF interaction (co-IP) (MEK1–BRAF)	effect on MEK1–KSR1 interaction (co-IP) (MEK1–KSR1)	change in potency, BRAF-R509H versus BRAF [1]	change in potency, KSR1-R665H versus KSR1 [2]	change in potency, CRAF-R401H versus CRAF [3]
CC(=O)Nc1cccc(-n2c(=O)n(C3CC3)c(=O)c3c(Nc4ccc(I)cc4F)n(C)c(=O)c(C)c32)c1 [trametinib]		specifically reduced		insensitive	small but significant decrease in potency	

Reference: publication PMC10948974 (Nature chemical biology, 2023)
